TNAP inh no acc: human TNAP enzyme inhibitors, primary screen, biochemical, luminescent, no phosphate acceptor, uHTS; Alkaline phosphatase, tissue-nonspecific isozyme (Homo sapiens), P05186; purified TNAP, CDP-star luminescence, 30 min; inhibition, % at 20 µM; hit rate 0.26% among 200,000;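 active means tissue-nonspecific alkaline phosphatase inhibition above about 50% at 20 µM in the single-dose screen, limit read from the data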
Target sequence (P05186 whole entry, looked up): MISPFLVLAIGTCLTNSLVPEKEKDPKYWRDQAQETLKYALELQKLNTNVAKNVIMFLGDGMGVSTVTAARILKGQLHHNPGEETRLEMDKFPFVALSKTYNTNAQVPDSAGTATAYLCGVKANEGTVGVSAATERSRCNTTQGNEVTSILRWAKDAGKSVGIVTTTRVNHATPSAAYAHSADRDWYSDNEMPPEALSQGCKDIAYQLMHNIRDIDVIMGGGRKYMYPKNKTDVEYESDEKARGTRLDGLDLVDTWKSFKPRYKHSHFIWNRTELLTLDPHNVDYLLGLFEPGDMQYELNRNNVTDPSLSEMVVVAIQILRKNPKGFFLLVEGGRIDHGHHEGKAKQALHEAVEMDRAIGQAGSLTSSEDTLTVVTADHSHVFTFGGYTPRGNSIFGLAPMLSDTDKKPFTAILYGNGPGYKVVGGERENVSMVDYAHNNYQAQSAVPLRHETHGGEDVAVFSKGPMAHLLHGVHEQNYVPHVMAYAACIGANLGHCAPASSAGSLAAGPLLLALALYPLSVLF
PTEN del growth: growth suppression of PTEN-null HCT116, primary screen, cell-based, CellTiter-Glo; HCT116 PTEN-null viability, 60 h; hits give low values; viability, % at 10 µM; hit rate 1.2% among 140,000; AID 827, 2007;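 active means viability at or below a set limit, 4 SD under the median of all tested compounds, cut at about 3.7% in these data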;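 further: PTEN knockout HCT116 line with beta catenin targeted HCT116 as companion control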
TNAP act hi DEA: TNAP activators at high phosphate acceptor level, primary screen, biochemical, luminescence, uHTS; Alkaline phosphatase, tissue-nonspecific isozyme (Homo sapiens), P05186; purified TNAP, CDP-star luminescence, 1 M DEA, 30 min; hits give high values; 0 = EDTA background, 1 = DMSO-only activity; activation factor at 20 µM; 200,000 tested, under 10 active; AID 1136, 2008;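 active means activation factor at least 2 at 20 µM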
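Test system – human TNAP · Doses – 20 µM single point · Incubation – 30 min, room temperature · Signal – luminescent substrate turnover signal · Read-out basis – activation factor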
TNAP inh hi DEA: human TNAP enzyme inhibitors, primary screen, biochemical, luminescent, high phosphate acceptor level, uHTS; hit rate 0.03% among 200,000; purified TNAP, CDP-star luminescence, 1 M DEA; AID 1135, 2008; inhibition, % at 20 µM; Alkaline phosphatase, tissue-nonspecific isozyme (Homo sapiens), P05186;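 active means over 50% inhibition of tissue-nonspecific alkaline phosphatase at 20 µM in the single-dose screen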
L major viab: Leishmania major promastigote growth inhibition, primary screen. inhibition, % at 10 µM. Leishmania major promastigotes, resazurin fluorescence viability. hit rate 9% among 200,000; in the data active means inhibition above about 50%;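 further: promastigotes grown with compound for 44 hours at 28 °C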
HCT116 bCat-KO: primary screen for growth suppressors in beta-catenin knockout HCT116 cells (colon tumor, human). hit rate 1.5% among 140,000. viability, % at 10 µM. HCT116 beta-catenin knockout viability, CellTiter-Glo, 60 h; hits give low values;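 active means viability at or under a set limit, the compound median less 4 SD, cut at about 6% in these data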
Hits are given with their value; i = inactive; nt = no result given; ! = a repeat was not active. Only some compounds are listed: those with a hit (about 9.6% of all), similar ones and a draw of the others.

SMILES | TNAP inh no acc | PTEN del growth | TNAP act hi DEA | TNAP inh hi DEA | L major viab | HCT116 bCat-KO
O=C(Cc1ccc(Cl)cc1Cl)NCC1(N2CCOCC2)CCCCC1 | i | nt | i | i | i | nt
Cc1c(-c2ccccc2)[n+](=O)c2c(n1[O-])CCCCC2 | i | i | i | i | i | i
Cc1cccn2c(NC(=O)c3cccs3)c(-c3ccccc3)nc12 | i | i | i | i | i | i
COC(=O)C1CC(c2ccc(Cl)cc2)=NO1 (centres undefined) | i | nt | i | i | i | nt
CN(C)CCCCOc1ccc(Br)cc1Cl | i | nt | i | i | 96 | nt
CC(C)(C)n1nnnc1C(c1ccncc1)N1CCN(C2CCCCC2)CC1 (centres undefined) | i | i | i | i | i | i
Cc1nc(N2CCCCC2C)c2c(C)c(C(=O)Nc3cccc(C(F)(F)F)c3)sc2n1 (centres undefined) | i | nt | i | i | 67.1 | nt
CC(=O)Nc1ccc(N=Nc2ccccc2)cc1 | i | i | i | i | i | i
Cc1ccc(C(=O)/C=C/c2cn(CN3CCN(C)CC3)c3ccccc23)cc1 | i | i | i | i | i | i
Cc1cccc(-c2nnc(SCC3CNC(=O)O3)n2-c2ccc(Cl)cc2)c1 (centres undefined) | i | i | i | i | 96 | i
O=C(O)/C=C/C(=O)Nc1ccc2nccnc2c1 | i | nt | i | i | i | nt
Cc1ccc(S(=O)(=O)NNC(=O)NC23CC4CC(CC(C4)C2)C3)cc1 | i | i | i | i | i | i
COc1ccccc1OCC(=O)Nc1cc(S(=O)(=O)N2CCCCC2)ccc1N1CCCCC1 | i | i | i | i | 98.0 | i
COc1ccc(C(=O)Nc2ccccc2C(=O)N(Cc2ccco2)C(C(N)=O)C(C)C)cc1 (centres undefined) | i | 1.0 | i | i | i | 1.1
CCOC(=O)N1CCN(CCC(=O)Nc2cc([N+](=O)[O-])ccc2OC)CC1 | i | i | i | i | i | i
COc1ccc(-n2cc(CNCCc3nc(C)cc(C)n3)c(-c3ccccc3Cl)n2)cc1 | i | nt | i | i | i | nt
CCc1cc(C(=O)Nc2cc(S(=O)(=O)N(C)C)ccc2C)sc1C | i | nt | i | i | 99 | nt
COC(=O)[C@@]1(Cc2ccc(F)cc2)[C@H]2c3cc(C(=O)N(C)C)n(Cc4ccccc4)c3C[C@H]2CN1C(=O)c1ccccc1 | i | i | i | i | i | i
COc1ccc(C(C(=O)NC2CCCCC2)N(C(=O)c2sc(C)nc2C)c2ccc(C(C)=O)cc2)cc1 (centres undefined) | i | i | i | i | i | i
CN(Cc1ccccc1)S(=O)(=O)c1ccccc1[N+](=O)[O-] | i | nt | i | i | i | nt
COc1ccc(OC)c(/C=C/C(=O)c2ccc(Cl)cc2)c1 | i | 3.1 | i | i | 100 | 2.9
COC(=O)[C@@]1(Cc2ccc(OC)cc2)[C@@H]2C(=CC(=O)[C@H]2CC(=O)C(=O)N(C)C)CN1C(=O)c1ccccc1 | i | 2.5 | i | i | 100 | 2.2
Cc1ccsc1C(=O)Nc1nnc(-c2ccco2)o1 | i | i | i | i | 87.7 | i
CCOC(=O)c1sc2ncn(/N=C/c3ccc(O)cc3)c(=O)c2c1C | i | nt | i | i | 94 | nt
COc1ccc(NC(=O)CSc2nnc(C3CCCCC3)n2-c2ccccc2)cc1 | i | i | i | i | 69.7 | i
SMILES | TNAP inh no acc | PTEN del growth | TNAP act hi DEA | TNAP inh hi DEA | L major viab | HCT116 bCat-KO
CC(C)(C)C1CCc2c(C(=O)N/N=C/c3cccs3)csc2C1 (centres undefined) | i | i | i | i | 96 | i
O=C(c1ccc(Br)o1)N1CCN(Cc2ccc3c(c2)OCO3)CC1 | i | i | i | i | i | i
COc1cccc(OCC(O)CN2CCN(CCN3C(=O)c4cccc5cccc(c45)C3=O)CC2)c1 (centres undefined) | i | nt | i | i | 100 | nt
CN(C)c1ccc(/C=N/NC(=O)c2ccc(Cl)cc2)cc1 | i | i | i | i | i | i
Cc1ccc2cc(C(c3nnnn3C3CCCC3)N(Cc3cccnc3)Cc3ccco3)c(=O)[nH]c2c1 (centres undefined) | i | i | i | i | i | i
O=C(O)CCCNC(=O)c1ccc(NC(=O)Cc2ccc(Cl)cc2)cc1 | i | nt | i | i | i | nt
O=C(N/N=C/c1ccc(Br)s1)c1ccc([N+](=O)[O-])cc1 | i | nt | i | i | i | nt
COc1cccc(-c2cc(C(F)(F)F)n3nc(C(=O)N4CCCCC4c4cccnc4)cc3n2)c1 (centres undefined) | i | nt | i | i | 89.3 | nt
O=Cc1cc2ccccc2nc1SCc1ccc(Cl)cc1 | i | i | i | i | 97 | i
CCCCN(C(=O)CSc1nnc(-c2ccccc2OC)n1C)c1c(N)n(Cc2ccccc2)c(=O)[nH]c1=O | i | i | i | i | 61 | i
CC(c1ccon1)N(C)C(=O)CCc1nnc(CCCCc2ccccc2)o1 (centres undefined) | i | nt | i | i | i | nt
Cc1cccc(-c2cc3nc(C)cc(NCCCN(C)C)n3n2)c1 | 53 | i | i | i | i | i
OCC1(CCOc2ccccc2)CCN(Cc2ccc3cccc(F)c3n2)CC1 | i | nt | i | i | 81.9 | nt
CCOc1ccc(N(CC(=O)NC(C(C)C)C(C)C)S(=O)(=O)c2ccc(OC)c(OC)c2)cc1 | i | nt | i | i | i | nt
CCCS(=O)(=O)N1CCN(Cc2c[nH]c3ccccc23)CC1 | i | nt | i | i | i | nt
CC1CCCC(C)N1C(=S)SCC(=O)O (centres undefined) | i | nt | i | i | i | nt
Cc1ccccc1NS(=O)(=O)c1cc(C(=O)NCCC2=CCCCC2)ccc1C | i | i | i | i | i | i
O=C(N/N=C/c1ccc([N+](=O)[O-])o1)c1ccc(O)cc1 | i | i | i | i | 100 | 3.2
CS(=O)(=O)c1cc([N+](=O)[O-])c(Sc2nc3ccccc3[nH]2)c([N+](=O)[O-])c1 | i | i | i | i | i | i
Cc1ccc(NC(NC(=O)c2cccs2)C(Cl)(Cl)Cl)cc1 (centres undefined) | i | i | i | i | 71.4 | i
Cc1cc(N/N=C/c2cccc(Br)c2)nc2ccccc12 | i | i | i | i | 61 | i
COc1ccc(N(C(=O)/C=C/c2ccc(OC)c(OC)c2)C2=CC3CCC(C2)N3C)cc1 (centres undefined) | i | nt | i | i | 100 | nt
S=C(Nc1ccccc1Cl)NC1CCCCCC1 | i | nt | i | i | i | nt
COc1ccc(-c2nnc(NC(=O)c3ccc(S(=O)(=O)N4CCc5ccccc5C4)cc3)o2)cc1 | i | i | i | i | 99 | i
Cc1ccc(N(C(=O)c2ccccc2Cl)C2=NC(C)CS2)c(C)c1 (centres undefined) | i | i | i | i | 94 | i
COc1cccc(C(C(=O)NC2CCCCC2)N(CCN2CCOCC2)C(=O)C2COc3ccccc3O2)c1 (centres undefined) | i | nt | i | i | i | nt
COc1ccc(C2=C(CN(C)C)C(c3ccccc3)c3ccccc3O2)cc1 (centres undefined) | i | i | i | i | 100! | i
Cc1cccc(OCCOCCN2CCOCC2)c1C | i | i | i | i | 87.7 | i
O=C(N/N=C/c1ccc([N+](=O)[O-])o1)c1cc2c(ccc3ccccc32)o1 | i | nt | i | i | 99 | nt
CCCOC(=O)c1ccc(NC(=O)c2cc(Cl)ccc2OC)cc1 | i | i | i | i | i | i

Compound activity from PubChem.
